FLuc stim CS = FLuc activators, initial screening, artefact control for FLuc-dependent activation tests, biochemical, ATPlite luminescence; ATPlite luciferase biochemical, 10 min; 0 = ATP-free wells, 1 = DMSO control; activation factor at 10 µM; 200,000 tested, under 10 active; AID 1027, 2008;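 active = luciferase activation factor, scaled between plate controls, of at least 2 with compound at 10 µM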
Target sequence (P08659 whole entry, looked up): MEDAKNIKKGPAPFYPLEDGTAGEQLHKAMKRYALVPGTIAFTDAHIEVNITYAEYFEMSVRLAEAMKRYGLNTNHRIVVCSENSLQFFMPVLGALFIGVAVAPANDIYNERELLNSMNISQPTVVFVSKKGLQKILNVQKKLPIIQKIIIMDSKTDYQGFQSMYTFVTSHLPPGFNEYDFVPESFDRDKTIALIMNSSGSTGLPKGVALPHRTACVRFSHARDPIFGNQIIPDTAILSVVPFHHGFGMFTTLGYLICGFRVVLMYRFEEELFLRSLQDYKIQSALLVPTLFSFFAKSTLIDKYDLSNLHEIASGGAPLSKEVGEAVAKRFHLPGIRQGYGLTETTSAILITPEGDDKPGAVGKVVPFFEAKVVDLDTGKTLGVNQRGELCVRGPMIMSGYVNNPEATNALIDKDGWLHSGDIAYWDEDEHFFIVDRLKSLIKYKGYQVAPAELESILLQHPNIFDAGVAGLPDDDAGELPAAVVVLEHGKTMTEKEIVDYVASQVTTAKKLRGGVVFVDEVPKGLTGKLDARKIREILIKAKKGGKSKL
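Assay system – cell-free luciferase reagent · Medium – PBS-based ATP solution · Dosing – test compounds dosed from 2 mM stocks in 100% DMSO · Timing – 10 min, room temperature · Technique – light output (luminescence) · Measure – luminescence gain marking luciferase activators · Controls – No-ATP low control, compound-free enzyme-plus-ATP high control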
PKD1 inh = inhibitors of human PKD1 kinase, biochemical, fluorescence polarization. PKD1 kinase fluorescence polarization assay. inhibition, % (no concentration beside the values). 0.056% of 200,000 active. AID 797, 2007; in the data active = inhibition above about 50%
FLuc inh counter = firefly luciferase enzyme inhibitors, primary screen, artefact control for luciferase-based inhibitor screens, biochemical, luminescence, ATPLite; Luciferin 4-monooxygenase (Photinus pyralis), P08659; 10 min; inhibition, % at 10 µM; 1.5% of 200,000 active;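 active = inhibition above about 50% when tested at 10 µM, limit read from the data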
Wee1 degr inh = Wee1 degradation inhibitors, primary screen, cell-based, HeLa, Wee1K328M-luciferase, luminescence; 1.2% of 220,000 active; HeLa Luc-Wee1K328M stability; 100% = proteasome inhibitor MG132 effect; reporter increase, % at 5 µM; Wee1-like protein kinase (Homo sapiens), P30291;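 active = activation above the mean of all tested compounds plus 3 SD, set per screening run, cut at about 8.8% in these data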;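 note: cells exposed to compound for 20 h before luminescence read; 0% = DMSO alone and 100% = MG132 at 30 µM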
PPC-1+TRAIL kill = compounds killing PPC-1 cancer cells with TRAIL present, primary screen, TRAIL potentiator project, ATPLite luminescence, uHTS; cell killing (% activity), % at 4 µM or 5 µM; 0.41% of 220,000 active; PPC-1 cells + TRAIL, ATPLite viability luminescence;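 active = cell killing above 50% in the first pass at 4 µM, then a duplicate retest at 5 µM averaging 50% or more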;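 note: plate controls were cells with TRAIL plus DMSO for no effect and medium-only wells lacking cells for full effect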
C8 TRAIL sens = viability loss with TRAIL in NB7+C8 cells, primary screen, TRAIL sensitizer project, cell-based, ATPlite luminescence; inhibition (viability loss, TRAIL sensitization), % at 10 µM; 1% of 360,000 active; AID 624354, 2012;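 active = compounds causing at least 50% loss of cell viability in the single-dose screen, relative to plate controls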
* marks the source's active call; other numbers are inactive results; nt = no result shown. Compounds with a hit are over-represented: about 2.2% of the library has one in this group of screens.

SMILES | FLuc stim CS | PKD1 inh | FLuc inh counter | Wee1 degr inh | PPC-1+TRAIL kill | C8 TRAIL sens
Cc1cc(C)n2nc(SCC(=O)N(CCC#N)c3ccc(F)cc3)nc2n1 | nt | nt | nt | nt | nt | -18
c1ccc(COc2ncnc3c2ncn3CCCNCC(c2ccccc2)c2ccccc2)cc1 | nt | nt | nt | nt | nt | 63*
CNC(=O)c1c(NC(=O)C2=COCCO2)sc2c1CCC(C)C2 (configuration not stated) | nt | nt | nt | nt | nt | -1
O=C(Nc1ccc2ccccc2c1)c1ccccc1O | nt | nt | nt | nt | nt | 72*
C=CCN(C(=O)CNC(=O)c1cccs1)C(C(=O)NC(C)(C)C)c1ccccc1 (configuration not stated) | 1.1 | 5 | -9 | 1 | 16 | -17
C/C(=N/NC(=O)c1ccccn1)c1ccco1 | 0.3 | -11 | 70* | 1 | 33 | 54*
O=C(NC1CCCC1)c1ccc(COc2ccccc2Br)o1 | nt | nt | nt | nt | nt | 33
Cc1ccc(C)c2[nH]c(=O)c(CN(CCN3CCOCC3)Cc3nnnn3CC3CCCO3)cc12 (configuration not stated) | 1.1 | -10 | -5 | -1 | 4 | 2
O=C(CSc1nnc(-c2ccc(Br)cc2)o1)Nc1cccc(C(=O)O)c1 | nt | nt | nt | nt | nt | 63*
CCO[C@H]1OC(C(=O)O)=C[C@@H](c2coc3ccccc3c2=O)[C@@H]1CCCO | nt | nt | nt | nt | nt | -20
CCOC(=O)c1c(C)n(C)c2ccc(OC)c([N+](=O)[O-])c12 | 1 | -3 | -2 | -2 | 8 | 0
Brc1ccc(-c2nnc(-c3ccc4c(c3)OCO4)o2)o1 | 0.4 | -1 | 60* | 7 | 38 | 42
Cc1cc(=O)[nH]c2nnc(-c3ccc(Br)cc3)n12 | nt | nt | nt | nt | nt | 73*
O=C1C(=O)c2ccccc2C(O)=C1c1ccccc1F | nt | nt | nt | 2 | -2 | 0
O=c1c2sc(-c3ccccc3)cc2nc2n1CCC2 | 0.5 | -3 | 55* | 4 | 12 | 54*
COc1ccc(NC(=O)c2cccc(N3C(=O)C4C5C=CC(C6CC56)C4C3=O)c2)cc1 (configuration not stated) | nt | nt | nt | nt | nt | 6
Cc1ccccc1-c1nc2cc(N)ccc2o1 | 0.4 | -15 | 55* | 2 | 45 | 40
Cc1ccc(-n2nnc3c(SCC(=O)NCC4CCCO4)ncnc32)cc1 (configuration not stated) | 0.4 | -15 | 55* | -1 | -10 | -2
O=C(/C=C/c1ccc2c(c1)OCO2)Nc1c(C(=O)O)[nH]c2ccccc12 | 0.1 | 2 | 91* | 7 | 50 | 52*
C[C@H](NC(=O)c1ncn2c1c(=O)[nH]c1ccc(Br)cc12)c1ccccc1 | nt | nt | nt | nt | nt | 91*
Cc1cccc(CC(=O)Nc2cc(C)c3c(=O)oc4ccccc4c3n2)c1 | 1 | 1 | -5 | 3 | 15 | 52*
COc1ccc(Cl)cc1C(=O)Nc1ccc2c(c1)OCCO2 | nt | nt | nt | nt | nt | 52*
Cc1ccc(Nc2nc(CSc3nnc(-c4ccncc4)n3C)cs2)cc1 | 0.1 | -4 | 90* | -2 | 72* | 76*
CCOc1ccc(OCC)c(NC(=O)C2CCN(c3nn4c(=O)cc(C)nc4s3)CC2)c1 | 1 | 5 | -1 | 0 | 13 | 67*
CCCOc1ccc(S(=O)(=O)NCc2ccc(OC)cc2)cc1 | 1.1 | -8 | -6 | 22* | 14 | -15
SMILES | FLuc stim CS | PKD1 inh | FLuc inh counter | Wee1 degr inh | PPC-1+TRAIL kill | C8 TRAIL sens
Cc1cccc(NC(=O)CNC(=O)c2cc(S(=O)(=O)N(C)C)ccc2N2CCCC2)c1C | nt | nt | nt | nt | nt | 8
CCc1nnc(NC(=O)CSc2nc(C)c3c(c2C#N)CCCC3)s1 | 0.9 | -6 | 12 | 0 | 57* | 66*
CCCCc1cc(C(=O)Cc2ccccn2)c(O)cc1O | nt | nt | nt | nt | nt | -15
CCOc1ccc(/C=C/C(=O)Nc2cccc(C(C)=O)c2)cc1 | 0.4 | -11 | 64* | 1 | 21 | 55*
O=C(CSc1nnc(-c2ccncc2)o1)Nc1cc(F)ccc1F | nt | nt | nt | nt | nt | 4
O=C(CNC(=O)c1ccc2c(c1)OCCO2)N/N=C/c1ccc(O)cc1O | 1 | -3 | -2 | -1 | 4 | -3
N=C1C(c2nc3ccccc3[nH]2)=C(O)CN1c1ccc(F)cc1 | 0.9 | -3 | 8 | 9.7* | 0 | 22
CC1(C)Cc2cccc(C(=O)NC3CCN(Cc4ccccc4)CC3)c2O1 | nt | nt | nt | 6 | 3 | 11
Cn1c(N/N=C/c2cc3ccccc3nc2Cl)nc2ccccc21 | 0 | -2 | 96* | 3 | 2 | 88*
CN(Cc1nc(Cc2ccccc2F)no1)[C@@H]1CS(=O)(=O)C[C@H]1O | 1.1 | 2 | -10 | -1 | 14 | 0
CCC(C)c1ccc(NC(=O)COC(=O)CCNC(=O)c2ccco2)cc1 (configuration not stated) | nt | nt | nt | nt | nt | -11
CCOc1ccccc1NC(=O)c1cc(-c2cc(OC)c(OC)c(OC)c2)nc2ccccc12 | nt | nt | nt | nt | nt | 32
CCCCCN(C(=O)CSc1n[nH]c(-c2ccc(C)cc2)n1)c1c(N)n(CCCC)c(=O)[nH]c1=O | nt | nt | nt | nt | nt | 55*
OCC1OC(n2ccc3c2ncn2ncnc32)C(O)C1O (configuration not stated) | nt | nt | nt | nt | nt | 82*
N/C(=N\OC(=O)c1cccc(Br)c1)c1ccccn1 | nt | nt | nt | nt | nt | 77*
C(=N\Nc1nc2ccccc2[nH]1)/c1cccc2nccnc12 | nt | nt | nt | 2 | 45 | 26
c1ccc2sc(-c3ccc4c(c3)OCO4)nc2c1 | 0.1 | -5 | 89* | 14* | 58* | 73*
CCCCCCCN1C(Nc2ccccc2)=NC[C@@H]1CC(C)C | nt | nt | nt | nt | nt | 48
CCN(CC)S(=O)(=O)c1ccc(N2C(=O)CC2(/C=C/c2ccccc2)C(=O)NC2CCCC2)cc1 (configuration not stated) | 1 | 3 | -4 | -2 | -11 | -3
CC(=O)Nc1ccc(S(=O)(=O)Nc2nc3ccccc3s2)cc1 | 1.1 | 2 | -7 | 1 | 14 | -15
CCCCCCCCOC(=O)c1c(CSC(=N)N)n(C)c2cc(Br)c(OC(C)=O)cc12 | nt | nt | nt | 3 | -2 | 92*
Cc1ccc(S(=O)(=O)N2CCN(C3CC4CCC3C4)CC2)cc1 (configuration not stated) | nt | nt | nt | nt | nt | -10
Cc1ccc(NCc2n[nH]c(=S)n2-c2ccccc2)c(C)c1 | 1 | -6 | 0 | 0 | 9 | -1
Cc1ccc(SCC(=O)OCC(=O)N(CCC#N)c2ccccc2)cc1C | nt | nt | nt | nt | nt | 1
O=C(NNC(=O)c1cc2ccccc2cc1O)c1cccs1 | nt | nt | nt | nt | nt | 6
O=C(CCN1CCCCC1)N1CCc2c([nH]c3ccccc23)C1c1cccnc1 (configuration not stated) | nt | nt | nt | nt | nt | 2
Oc1cc(-c2ccc(N3CCCCC3)nc2)cc2cccnc12 | nt | nt | nt | nt | nt | 74*

Assay outcomes deposited in PubChem BioAssay by several laboratories.
